Screening data: PubChem, The Scripps Research Institute Molecular Screening Center
This is a sample that favours compounds with a hit; in the whole collection about 4.3% have one here.
STAT1 act = STAT1 signaling activators, primary screen, cell-based, HTS, luciferase reporter; NIH 3T3 STAT1-luciferase reporter, IFN-gamma, luminescence; 100% = IFN-gamma alone, no compound; activation (% of control), % at 5.5 µM; 200,000 compounds, 2.6% hits; AID 932, 2007;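 active = activation above the screen-wide mean activation plus 3 SD, cut at about 130% in these data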
STAT1 inh = STAT1 signaling inhibitors, primary screen, cell-based, HTS, luciferase reporter; NIH 3T3 STAT1-luciferase reporter, IFN-gamma, luminescence; inhibition, % at 5.5 µM; 200,000 compounds, 0.35% hits;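 active = inhibition above a set limit, the mean inhibition across all tested compounds plus 3 SD, cut at about 34% in these data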
STAT3 act = IL-6 driven STAT3 reporter potentiators, primary screen, U3A cells, luciferase, luminescence, MLSCN library; IL-6 STAT3-luciferase reporter; 100% = signal with IL-6 EC80 alone; activation (% of control), % at 5.6 µM; 190,000 compounds, 0.91% hits; AID 871, 2007;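 active = activation above the screen-wide mean of compound activation plus 3 SD, cut at about 130% in these data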
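system = STAT3-luciferase reporter U3A cells | reagent = IL-6 stimulus at 33 ng/mL final | timing = 1 h compound pre-exposure, 6 h IL-6 stimulation, 37 °C | measured by = luminescence | evaluation = % activation versus median of IL-6-stimulated wells | control set = IL-6-only wells as 100% reference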
STAT3 inh = IL-6 driven STAT3 reporter inhibitors, primary screen, U3A cells, luciferase, luminescence, MLSCN library; inhibition, % at 5.5 µM; 190,000 compounds, 0.89% hits; AID 862, 2007; IL-6 STAT3-luciferase reporter; host cell line lacks STAT1;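 active = inhibition above the mean inhibition across all screened compounds plus 3 SD, cut at about 44% in these data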
Each line names hits and unclear results; the compound was inactive in the other large screens.

Cc1ccc(Nc2ncnc3ccccc23)cc1	STAT1 act 130
O=C(NCCc1ccccc1)c1noc2c1CCCCC2	STAT1 act 140
CC1=Nc2nc(N3CCCCC3)c(C#N)c3c4c(nc(c23)N1)N(c1ccc(C(C)C)cc1)C(=O)C4	none
O=c1c(O)c(-c2cccs2)oc2ccc(Cl)cc12	none
Fc1ccc(-c2n[nH]c(=S)c3ccccc23)cc1	none
NNC(=O)c1cccc(COc2ccc3c(c2)CCC3)c1	STAT1 inh 60, STAT3 inh 95
O=C(Cn1cnc2ccccc2c1=O)c1ccccc1	none
Cc1csc(NC(=O)/C=C/c2ccco2)n1	STAT1 act 147
Cc1ccccc1C(=O)Oc1cccc(Nc2ncnc3ccccc23)c1	STAT3 inh 67
CCCN1C(=O)/C(=N\OCC(=O)NCC(F)(F)F)c2ccccc21	none
NC(=O)CSCc1nc2ccccc2s1	STAT3 act 135.1
O=C(NCCN1CCOCC1)c1cc(-c2ccc(Cl)cc2)on1	none
Cc1ccc2[nH]c(=O)cc(C(=O)OC(C)C)c2c1	none
Cn1c(NC(=O)c2ccc(S(=O)(=O)N3CCOCC3)cc2)cc(=O)n(C)c1=O	none
O=C(O)c1ccc(Nc2nc(-c3ccccc3)cs2)cc1	STAT1 act 145
COc1cc(CC(=O)N/N=C/c2ccc([N+](=O)[O-])cc2)c([N+](=O)[O-])cc1OC	none
CC(=O)NCCn1c(SCc2ccc(C)cc2C)nc2ccccc2c1=O	none
O=C(O)c1ccc(C=C(c2nc3ccccc3s2)c2nc3ccccc3s2)cc1	none
O=C(Cc1cccs1)Nc1cccc([N+](=O)[O-])c1	none
Cc1ccc(-c2nc3ccsc3c(=O)o2)cc1	STAT1 act 129
COc1ccc(/C=N/NC(=O)Nc2nonc2N)cc1	STAT1 act 130
CN(c1ccccc1)S(=O)(=O)c1cccc(NC(=O)CCN2C(=O)C3CCCCC3C2=O)c1 (stereo unspecified)	none
COc1ccc(C(C#N)N2N=C(c3ccccc3)CC2c2ccccc2)cc1OC (stereo unspecified)	none
COC(=O)c1ccc(-c2ccc(F)cc2)nc1C	STAT1 act 132
Cc1ccc(C(=O)NCC(=O)OCC(=O)/C=C2\N(C)c3ccccc3C2(C)C)cc1C	none
O=c1[nH]c(SCc2nc3c(cnn3-c3ccccc3)c(=O)[nH]2)nc2ccccc12	STAT3 act 160
O=C(O)c1ccc(N=NN2CCCC2)cc1	none
CCOC(=O)Cc1ccc(NC(=O)c2ccc(C(C)(C)C)cc2)cc1	STAT1 inh 38, STAT3 inh 96
Cc1cc(CN(C)C(=O)CCc2nnc(Cc3cccc(C(F)(F)F)c3)o2)on1	none
O=C1CN(C(=O)c2cc([N+](=O)[O-])ccc2Cl)C(c2ccc(F)cc2)c2cc(F)ccc2N1 (stereo unspecified)	none
COc1ccccc1C(=O)NNC(=O)c1ccccc1F	STAT1 act 138
Cn1ncc(Cl)c1C(=O)Nc1nc2ccc(Cl)cc2s1	STAT1 act 149.8
Cc1cc(/C=C2/SC(=S)N(c3cccc(Cl)c3)C2=O)c(C)n1-c1cccnc1	STAT3 inh 67
c1ccc(-c2nnc(-c3ccccc3)o2)cc1	STAT1 act 139
O=C(O)/C=C/C(=O)Nc1ccccc1SC(F)(F)F	none
C=CCOc1ccc(Br)cc1CNC(C)(C)C	none
O=C1CCCCC1Sc1nnc(Nc2ccccc2)s1 (stereo unspecified)	STAT1 act 144
COc1cccc(NC(=O)Nc2ccc3nsnc3c2)c1	STAT1 act 131.4
Cc1cc(C(=O)Nc2ccc3c(c2)OCCO3)c(C)o1	STAT1 act 130
Clc1ccc2nc(CSc3nnc4ccccn34)cn2c1	STAT1 act 141
CCOc1ccc(C(=O)N/N=C/c2ccccc2[N+](=O)[O-])cc1	STAT1 act 134
O=C(NC1CCCCC1)c1noc2c1CCCCC2	STAT1 act 149
CCOC(=O)C1CCN(c2ncnc3c2cnn3-c2ccc(Cl)cc2)CC1	none
CN(Cc1cccc(Cl)c1Cl)c1ccc(S(=O)(=O)N2CCCCC2)cc1[N+](=O)[O-]	none
O=C(Nc1nc2ccc(C(=O)N3CCCCC3)cc2s1)C1CCCCC1	none
O=C(CSc1nnc(C2CC2)n1Cc1ccco1)NCC(F)(F)F	none
CCCn1c(SCc2nc3ccccc3s2)n[nH]c1=O	STAT1 act 134.0
Cn1c(SCc2ccccn2)nnc1-c1cnccn1	none
Cc1noc(N)c1C(=O)Nc1ccc(C(C)(C)C)cc1	STAT1 act 143
Clc1ccc(COn2nnc3ccccc32)c(Cl)c1	STAT1 act 146.3
CC(C)c1ccc(/C=C/C(=O)N2CCCCCC2)cc1	none
Cc1ccc(OCCCCNC2CCCC(C)C2C)c(C)c1 (stereo unspecified)	none
Cc1cccn2cc(-c3ccc(S(=O)(=O)N4CCCCC4)cc3)nc12	none
COc1ccc(-c2nsc3c(N4CCCCC4C)ncnc23)cc1 (stereo unspecified)	STAT1 inh 80.6, STAT3 inh 98.7
C=CCOC(=O)C1=C(C)NC(C)=C(C(=O)OCC=C)C1c1cn(-c2ccccc2)nc1-c1ccco1	none
O=C1NN=COc2ccccc21	STAT3 act 133
Cc1cccc(NC(=O)C(=O)NCC2CCCO2)c1 (stereo unspecified)	STAT1 act 136
c1ccc(Cc2nn3c(C4COc5ccccc5O4)nnc3s2)cc1 (stereo unspecified)	STAT3 act 135
COc1ccc2c(c1OC)C(=O)N1c3ccccc3COC21 (stereo unspecified)	STAT1 act 148
Cc1cc(/C=C2/SC(=O)N(CC(=O)N3CCOCC3)C2=O)c(C)n1-c1ccccc1F	none
CCOC(=O)c1c(C)[nH]c(C2=NNC(=NC3CC3)SC2)c1C	STAT1 inh 61, STAT3 inh 76
CC(=O)Nc1ccc(NC2=C/C(=N/S(=O)(=O)c3cccs3)c3ccccc3C2=O)cc1	STAT1 inh 90, STAT3 inh 66
O=C(COC(=O)C1CC1)Nc1ccc(N=Nc2ccccc2)cc1	STAT1 act 136
O=C(O)c1cccc(NC(=S)N/N=C/c2cccc(O)c2)c1	STAT1 inh 43, STAT3 inh 60
CC(=O)Nc1cccc(-c2csc(Nc3ccccn3)n2)c1	STAT1 act 143
Cn1c(SCC(=O)N2CCc3ccccc32)nnc1-c1ccc(S(=O)(=O)N2CCCC2)cc1	none
CCCC1=C([O-])C2N=CC=CC2=[N+](c2ccccn2)C1=O (stereo unspecified)	none
CCCC(=O)N1CCc2cc(-c3nc(N)sc3C)ccc21	STAT1 act 137
COc1ccc(C(=O)N2CCN(c3ncnc4c(-c5ccccc5)nsc34)CC2)cc1	none
c1ccc(-n2ncc3c(NCCN4CCOCC4)ncnc32)cc1	STAT1 act 133
O=C(c1ccc(S(=O)(=O)NCC2CCCO2)cc1)N1CCN(c2cccc(Cl)c2)CC1 (stereo unspecified)	none
O=c1cc(-c2cccs2)oc2ccc(Cl)cc12	STAT1 act 147.0
Cc1ccc2c(Cl)c(C(=O)NCC3CCCO3)sc2c1 (stereo unspecified)	STAT1 act 132
Cc1nnc(-c2cnn(C)c2N)n1CCCN1CCOCC1	none
CC(C)(C)C(=O)Nc1cc2nn(-c3ccccc3)nc2cc1Cl	STAT1 inh 83, STAT3 inh 104
OC(COc1ccc2ccccc2c1Cl)CN1CCOCC1 (stereo unspecified)	STAT1 act 134
Cc1ccsc1-c1nc(CN2CCCC2c2ccc(F)cc2)c(C)o1 (stereo unspecified)	none
